# Rows were chosen to be rich in hits. Some 2.3% of all compounds tested hit in one or more screens of this group.
# OXTR agonist – agonists of human oxytocin receptor; activation, % at 3 µM; AID 2435; 320,000 tested, 0.32% active; P30559; CHO-OTR cells, Fluo-8 calcium fluorescence; normalized: DMSO 0%, oxytocin 100%;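 active = activation above the mean of all tested compounds plus 3 SD, cutoff set per screening run, cut at about 20% in these data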;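 also: peak over basal fluorescence ratio from a 100 s FLIPR kinetic read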
# Target sequence (P30559 whole entry, looked up): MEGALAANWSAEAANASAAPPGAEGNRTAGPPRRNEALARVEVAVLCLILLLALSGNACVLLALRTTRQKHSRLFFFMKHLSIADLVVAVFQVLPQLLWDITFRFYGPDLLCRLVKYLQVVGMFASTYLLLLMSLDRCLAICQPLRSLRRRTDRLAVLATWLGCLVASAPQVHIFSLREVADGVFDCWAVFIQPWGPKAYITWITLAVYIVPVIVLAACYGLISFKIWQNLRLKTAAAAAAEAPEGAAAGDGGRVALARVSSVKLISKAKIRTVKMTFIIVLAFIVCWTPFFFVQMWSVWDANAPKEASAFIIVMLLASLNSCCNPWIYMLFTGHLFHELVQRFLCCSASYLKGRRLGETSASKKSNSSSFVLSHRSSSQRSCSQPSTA
# TAAR1 antag – antagonists of human TAAR1; Q96RJ0; CHO RD-HGA16 TAAR1, Fluo-8 calcium fluorescence, antagonist; inhibition, % at 3 µM; 360,000 tested, 1.5% active;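 active = inhibition above a per-plate cutoff, the mean inhibition of test compounds on that plate plus 3 SD, cut at about 49% in these data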;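 also: 0% = DMSO plus EC80 beta-PEA response and 100% = DMSO alone without agonist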
#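 Test system: CHO RD-HGA16 cells bearing hTAAR1 | Reagent: β-PEA, EC80 | Compound dosing: 3 µM, single point | Schedule: Dye loading 75 min at 37 °C, then 30 min room temperature | Signal: Calcium fluorescence with Fluo-8 | Evaluation: Percent inhibition of PEA-evoked calcium signal, max/basal emission ratio | Control set: DMSO-only wells and EC80 β-PEA-stimulated wells | Repeats: Singlicate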
# OXTR potentiator – human OXTR potentiation; P30559; AID 2445; activation, % at 3 µM; CHO-OTR cells, Fluo-8 calcium fluorescence, potentiator mode; 0% = oxytocin EC15, 100% = EC100; 320,000 tested, 0.061% active;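 active = activation above that plate's cutoff, the mean activation of tested compounds plus 3 SD, cut at about 6.6% in these data, passing the limit was not always enough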;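 also: 100% uses oxytocin at 75 nM as the full agonist control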
#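 System: human OTR in CHO cells; Also added: sub-maximal oxytocin, roughly EC15; Timing: compound 6 min at room temperature before oxytocin, 100 s read; Technique: Fluo-8 intracellular calcium fluorescence, ex 470-495, em 515-575 nm; Controls: oxytocin EC15 low and EC100 high; Replication: singlicate.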
# TAAR1 agonist – human TAAR1 agonism | activation, % at 3 µM | Q96RJ0 | CHO RD-HGA16 TAAR1, Fluo-8 calcium fluorescence; vehicle wells 0%, saturating PEA agonist 100% | AID 624467 | 360,000 tested, 0.99% active;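 active = activation above the mean activation of all test compounds in the run plus 3 SD, cut at about 38% in these data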
#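 Signal – calcium-sensitive Fluo-8 signal, excitation 470-495, emission 515-575 nm · System – RD-HGA16 (CHO) cells co-expressing Gα16 and hTAAR1 · Incubation – 17-24 h seeding, 75 min 37 °C dye, 30 min RT · Compound dosing – 3 µM single concentration · Repeats – no replicates (n 1)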
# V1aR counter – V1a receptor agonism, counter-screen for OXTR agonists. CHO-V1R cells, Fluo-8 calcium fluorescence, agonist mode; 0% DMSO, 100% 3 nM vasopressin. activation, % at 3 µM. AID 2797. P37288. 320,000 tested, 0.25% active;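 active = activation above the mean activation of all tested compounds plus 3 SD, per screening run, cut at about 20% in these data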;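 also: signal is peak over basal fluorescence ratio across a 100 second FLIPR read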
# Target sequence (P37288 whole entry, looked up): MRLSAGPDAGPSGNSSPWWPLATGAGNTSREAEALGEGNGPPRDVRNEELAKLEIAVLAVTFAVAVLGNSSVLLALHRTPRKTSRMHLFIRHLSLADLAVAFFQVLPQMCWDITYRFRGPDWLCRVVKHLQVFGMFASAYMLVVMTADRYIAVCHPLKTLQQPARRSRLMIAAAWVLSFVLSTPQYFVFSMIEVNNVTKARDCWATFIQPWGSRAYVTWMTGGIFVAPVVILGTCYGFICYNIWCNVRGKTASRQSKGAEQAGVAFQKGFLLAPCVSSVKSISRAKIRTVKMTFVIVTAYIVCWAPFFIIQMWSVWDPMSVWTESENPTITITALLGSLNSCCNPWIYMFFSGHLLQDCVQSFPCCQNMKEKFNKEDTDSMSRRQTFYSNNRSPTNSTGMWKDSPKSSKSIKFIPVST
# nonsel antag count – counter-screen for TAAR1 antagonists: nonselective antagonists | shares compounds with TAAR1 antag | counterscreen cell line, calcium fluorescence, antagonist mode | inhibition, % at 3 µM | 2,400 tested, 77% active | AID 651780; in the data active = inhibition above about 22%;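 also: CHO-Ga16 host cells stimulated with ATP at an EC80 level; 0% = agonist EC80 plus vehicle and 100% = vehicle without agonist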
# TAAR1 antag conf – human TAAR1 antagonism, confirmed | shares compounds with TAAR1 antag | TAAR1-expressing cells, fluorescence antagonist read-out | inhibition, % at 3 µM | 2,400 tested, 40% active | AID 651785; in the data active = inhibition above about 49%;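 also: CHO-Ga16 host cells challenged with agonist PEA near its EC80; 0% = agonist at EC80 plus vehicle and 100% = vehicle with no agonist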
# Ga16 nonsel ag – nonselective Ga16 agonism, counter-screen; Ga16-expressing cells, calcium fluorescence, agonist counterscreen; shares compounds with TAAR1 antag; activation, % at 3 µM; 2,400 tested, 18% active; in the data active = activation above about 12%;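 also: 0% = vehicle wells and 100% = saturating stimulus response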
# TAAR1 ag count – activates human TAAR1 in antagonist counter-screen; shares compounds with TAAR1 antag; hTAAR1 cell line, fluorescence activation, agonist mode; AID 651955; activation, % at 3 µM; 2,400 tested, 2% active; in the data active = activation above about 37%;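 also: CHO cells stably expressing TAAR1 with calcium dye readout; 0% = DMSO vehicle and 100% = full agonist response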
# The depositor's hits bear a star; / = no result given.
SMILES,OXTR agonist,TAAR1 antag,OXTR potentiator,TAAR1 agonist,V1aR counter,nonsel antag count,TAAR1 antag conf,Ga16 nonsel ag,TAAR1 ag count
Cc1ccc(CSCC(=O)Nc2cc(S(=O)(=O)N3CCOCC3)ccc2OCC(F)(F)F)cc1,/,81.4*,/,-0.3,/,12.3,61.7*,1.4,2.4
COc1cc2cnc(-c3ccccc3)c(-c3cccc(C(F)(F)F)c3)c2cc1OC,-0.9,50.7*,-8.0,9.2,-0.6,14.6,18.6,1.7,1.6
COc1ccc(CC(N)c2csc(Nc3ccccn3)n2)cc1 (centres undefined),/,6.8,/,25.5,/,/,/,/,/
COc1ccc(CNC(=O)Cc2csc(NC(=O)Nc3ccccc3OC)n2)cc1,-1.7,56.3*,-6.6,15.4,-1.4,21.2,36.3,6.4,3.1
COc1ccc(-c2cc(C(=O)NCc3ccco3)c3ccccc3n2)cc1,-2.1,48.8*,-8.9,9.4,-0.1,19.5,31.1,4.9,-0.6
CC(=O)Nc1cc(-c2ccccc2F)cn2c(-c3ccccc3)cnc12,/,68.2*,/,3.5,/,28.5*,46.5,9.9,13.7
COc1cc2c(c3c1c(=O)c1cccc(F)c1n3C)C=CC(C)(C)O2,/,1.4,/,2.8,/,/,/,/,/
CN1CCC(=O)N([C@H](CO)c2ccccc2)CC1,-0.2,-13.2,5.1,4.6,1.5,/,/,/,/
CN(CC(=O)Nc1ccc(Cl)cc1)C(=O)c1cc(-c2cccs2)nn1-c1ccccc1,-0.8,66.4*,-5.8,3.4,1.3,24.6*,42.1,6.0,3.7
CC(=O)Nc1cc(-c2cccc(F)c2)cn2c(-c3ccccc3)cnc12,/,61.4*,/,10.8,/,35.3*,42.6,4.4,8.4
COc1ccc(CCNc2oc(COc3ccccc3F)nc2C#N)cc1,-1.1,65.0*,-4.0,8.3,0.9,29.2*,52.2*,6.2,2.0
COc1ccc(CCNC(=O)c2cccc([N+](=O)[O-])c2)cc1OC,1.2,-12.6,-6.4,0.8,-1.4,/,/,/,/
COc1ccc(NS(=O)(=O)c2ccc(OCC(=O)N3CCOCC3)cc2)cc1,6.2,-6.3,-2.6,9.6,3.1,/,/,/,/
COc1cc(-c2noc(C)c2C#Cc2ccsc2)cc(OC)c1OC,0.5,65.2*,-9.8,28.4,0.9,18.3,33.6,6.1,20.1
COc1ccccc1Cc1c(-c2ccccc2)nc2ccc(C)cn12,/,-3.1,/,-0.4,/,/,/,/,/
Cc1cc(C)c2sc(N(CCCN(C)C)C(=O)c3ccc(S(=O)(=O)N(C)Cc4ccccc4)cc3)nc2c1,11.3,50.0*,-10.1,34.7,2.2,39.1*,40.1,26.2*,46.4*
COc1cccc2sc3ccc(C#CC4(O)CCCCC4)cc3c(=O)c12,-1.4,60.0*,-5.5,16.5,0.0,22.2*,31.4,5.7,3.6
COc1ccc(-c2cc(NC(=O)Cc3c[nH]c4ccccc34)ccc2Nc2cccnc2)c(OC)c1,/,64.3*,/,8.9,/,31.8*,52.2*,5.9,6.2
NC(=O)c1nsc(C(=O)N(c2ccccc2F)C(C(=O)NCc2ccccc2)c2ccc(O)cc2)c1N (centres undefined),2.5,77.6*,-11.9,13.5,3.2,35.8*,47.8,10.3,13.7
COc1cc(/C=C2/C(=N)N3C=CSC3=NC2=O)ccc1OCCCOc1ccccc1C,-1.7,63.8*,-2.3,13.5,-0.8,26.1*,42.9,4.3,3.8
Nc1ccc(-c2nc3cc([N+](=O)[O-])ccc3o2)cc1,-0.1,55.5*,1.7,4.8,0.4,20.1,19.1,2.6,-2.7
CC(=O)c1ccc(N2CCN(C(=O)CNS(=O)(=O)c3ccc4c(c3)OCCCO4)CC2)c(F)c1,/,18.2,/,5.5,/,/,/,/,/
CCOc1cc2c(cc1OCC)C(c1ccc(C(=O)O)cc1)NCC2 (centres undefined),2.4,-19.0,-10.3,6.6,0.9,/,/,/,/
CCOC(=O)c1c(C)[nH]c(C(=O)/C(C#N)=C/c2ccc(OC)c(OC)c2)c1C,0.3,-26.8,-7.8,8.2,0.2,/,/,/,/
Cc1ccccc1OCCC(=O)OCC(=O)NC(=O)c1ccccc1,1.2,-27.4,-8.4,3.0,0.2,/,/,/,/
SMILES,OXTR agonist,TAAR1 antag,OXTR potentiator,TAAR1 agonist,V1aR counter,nonsel antag count,TAAR1 antag conf,Ga16 nonsel ag,TAAR1 ag count
O=C(COc1ccc([N+](=O)[O-])cc1)N1CCc2ccccc2C1,-0.9,6.9,-3.8,0.1,0.3,/,/,/,/
Cc1ccc(NC(=O)c2ccccc2OCC(=O)Nc2ccccc2F)cc1S(=O)(=O)N(C)C,0.9,68.5*,-11.2,25.7,2.7,33.9*,51.6*,10.0,6.0
Cc1cccc(-c2cc(C(=O)Nc3ccc4c(c3)OCCO4)c3ccccc3n2)c1,-0.8,44.9,-11.1,8.1,-0.6,/,/,/,/
CC(C)CNC(=O)C1(C)CCCN1Cc1ccccc1OC(F)F (centres undefined),/,-6.4,/,3.2,/,/,/,/,/
CCOC(=O)c1ccc(NC(=O)C2CCN(S(=O)(=O)c3ccccc3)CC2)cc1,1.8,-7.3,-5.0,2.5,2.5,/,/,/,/
Cc1ccccc1NC(NC(=O)c1cccs1)C(Cl)(Cl)Cl (centres undefined),0.5,52.1*,-5.4,13.4,-0.4,20.4,38.3,13.3*,15.7
O=C(Nc1cccc(Cl)c1)c1cc(F)cc2c1OCOC2,-4.6,-3.5,-4.7,0.0,-0.2,/,/,/,/
COc1ccc2c(C(=O)NCc3ccc4c(c3)OCO4)c(-c3ccc(S(C)(=O)=O)cc3)sc2c1,0.7,63.6*,-7.3,21.0,1.5,36.0*,54.7*,7.8,12.2
NNC(=O)CCn1c2ccccc2c2ccccc21,-0.3,2.9,-16.5,8.6,-0.7,/,/,/,/
COc1ccc(CNC(=O)C(c2cccc(C)c2)N(C(=O)c2csnn2)C2CC2)cc1 (centres undefined),1.8,52.5*,-7.7,16.8,6.0,29.9*,40.5,6.7,6.3
CCCCCCC(=O)N(O)C1CC(=O)N(c2ccc(Br)cc2)C1=O (centres undefined),-0.4,105.5*,-4.6,-3.7,0.3,12.3,12.7,2.5,1.1
CC(C)c1ccc(S(=O)(=O)N2CCN(C(=O)Cc3ccsc3)CC2)cc1,-0.3,3.5,-7.2,-1.1,0.5,/,/,/,/

# High-throughput results (PubChem BioAssay)
